Measurements as given in ChEMBL document CHEMBL1126285, “Novel benzothiophene-, benzofuran-, and naphthalenecarboxamidotetrazoles as potential antiallergy agents” (J Med Chem, 1992).

Key:
[1] = species: Homo sapiens; assay: Compound was evaluated for the inhibition of anti-IgE stimulated TXB2 release from human basophil; format: functional
[2] = species: Homo sapiens; assay: Inhibition of anti-IgE stimulated release of Thromboxane B2 (TXB2) from human chopped lung by 50% of control value; format: functional
Summary of the method: (§1)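 Human lung tissue (~400 mg portions) was incubated 10 min in Tyrode's buffer at 37 °C, dosed with drug or vehicle, and challenged 10 min later with anti-IgE (final 3:1000) for 30 min. Supernatant leukotrienes or thromboxane were measured by RIA kits, giving the concentration for 50% inhibition of control release.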

[3] = species: Homo sapiens; assay: Evaluated for the inhibition of superoxide (O2 -) anion release from human neutrophils; format: functional
Summary of the method: (§2)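 Neutrophil preparations (~98% purity) were isolated by Ficoll-Hypaque gradient centrifugation of anticoagulant-treated venous blood and stimulated with serum-opsonized zymosan. Respiratory burst was read as superoxide-mediated reduction of cytochrome C.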

[4] = Concentration inhibiting anti-IgE stimulated release of leukotriene C4/D4 (LTC4/D4) from human chopped lung by 50% of control value; format: functional, tissue-based; summary of the method: as §1
[5] = target: T1, Eosinophil peroxidase (Homo sapiens) (UniProt P11678); assay: Compound was evaluated for the inhibition of serum-opsonized zymosan stimulated eosinophil peroxidase release from human eosinophil; Inactive; format: functional; details: concentration not given here
T1 sequence (whole entry): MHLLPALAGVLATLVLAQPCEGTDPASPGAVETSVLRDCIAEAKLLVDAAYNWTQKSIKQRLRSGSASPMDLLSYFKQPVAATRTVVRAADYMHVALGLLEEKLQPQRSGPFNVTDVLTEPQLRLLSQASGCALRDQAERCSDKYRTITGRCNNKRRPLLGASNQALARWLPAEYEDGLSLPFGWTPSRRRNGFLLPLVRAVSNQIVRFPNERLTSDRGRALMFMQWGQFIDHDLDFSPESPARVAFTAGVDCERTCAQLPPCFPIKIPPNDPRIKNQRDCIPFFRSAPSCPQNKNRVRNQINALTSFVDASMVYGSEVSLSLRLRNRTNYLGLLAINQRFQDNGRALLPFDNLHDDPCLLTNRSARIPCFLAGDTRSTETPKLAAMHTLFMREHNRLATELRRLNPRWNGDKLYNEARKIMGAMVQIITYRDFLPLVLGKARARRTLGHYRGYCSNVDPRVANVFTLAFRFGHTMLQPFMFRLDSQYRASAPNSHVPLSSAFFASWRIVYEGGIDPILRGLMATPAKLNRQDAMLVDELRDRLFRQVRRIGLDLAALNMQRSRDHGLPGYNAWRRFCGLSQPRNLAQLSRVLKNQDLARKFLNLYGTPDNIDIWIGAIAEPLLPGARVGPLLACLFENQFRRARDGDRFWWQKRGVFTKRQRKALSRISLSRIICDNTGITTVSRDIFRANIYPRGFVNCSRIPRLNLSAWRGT

[6] = species: Homo sapiens; assay: Compound was evaluated for the inhibition of serum-opsonized zymosan stimulated TXB2 release from human neutrophil; format: functional
Summary of the method: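 Human polymorphonuclear leukocytes (~98% neutrophils) came from anticoagulant-treated venous blood via Ficoll-Hypaque centrifugation. They were stimulated with serum-opsonized zymosan, and TxB2 release was measured by radioimmunoassay.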

[7] = Compound was evaluated for the inhibition of anti-IgE stimulated histamine release from human basophil; format: functional
Summary of the method: (§3)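 Whole blood from well-characterized allergic donors; after red-cell sedimentation, leukocytes were washed and resuspended in buffer, preincubated with compound, then challenged with anti-IgE. Histamine was read by automated fluorometric assay, with inhibition taken against anti-IgE-challenged nondrug controls. IC50 runs used 3-fold steps over 1-100 μM.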

[8] = species: Homo sapiens; assay: Evaluated for the inhibition of human basophil histamine release stimulated by anti-Immunoglobulin E (IgE) at a concentration of 33 uM; format: functional; summary of the method: as §3
[9] = Compound was evaluated for the inhibition of serum-opsonized zymosan stimulated superoxide (O2-) release from human neutrophil; format: functional; summary of the method: as §2
[10] = Compound was evaluated for the inhibition of serum-opsonized zymosan stimulated superoxide (O2-) release from human eosinophil; format: functional
Summary of the method: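 Eosinophils were enriched above 95% purity by discontinuous Percoll gradient centrifugation after Ficoll-Hypaque separation of venous blood leukocytes. Cells were stimulated with serum-opsonized zymosan, and superoxide was measured as cytochrome C reduction.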

[11] = species: Homo sapiens; assay: Evaluated for the inhibition of human basophil histamine release stimulated by anti-Immunoglobulin E (IgE) at a concentration of 10 uM; format: functional; summary of the method: as §3
[12] = Concentration inhibiting anti-IgE stimulated release of histamine from human chopped lung by 50% of control value; format: functional, tissue-based
Summary of the method: (§4)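 Human lung tissue was washed, and ~400 mg portions were placed in 37 °C buffer. After 10 min in Tyrode's buffer, drug or vehicle was added; 10 min later, tissue was challenged with anti-IgE (final dilution 3:1000) for 30 min. Supernatant histamine was assayed, giving the concentration for 50% inhibition versus control.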

[13] = species: Homo sapiens; assay: Inhibition of anti-IgE stimulated release of histamine from human chopped lung by 50% of control value; format: functional; summary of the method: as §4
[14] = species: Homo sapiens; assay: Inhibition of anti-IgE stimulated release of leukotriene C4/D4 (LTC4/D4) from human chopped lung by 50% of control value; format: functional; summary of the method: as §1
[15] = species: Homo sapiens; assay: Evaluated for the inhibition of human basophil histamine release stimulated by anti-Immunoglobulin E (IgE) at a concentration of 10 uM; inactive; format: functional; summary of the method: as §3
[16] = Compound was evaluated for the inhibition of human basophil histamine release stimulated by anti-Immunoglobulin E (IgE) at a concentration of 33 uM; inactive; format: functional; summary of the method: as §3
[17] = Compound was evaluated for the inhibition of superoxide (O2 -) anion release from human neutrophils at 100 uM; inactive; format: functional; summary of the method: as §2

Structure (SMILES)	IC50 [3] [µM]	inhibition at 33 µM [8] [%]	inhibition at 10 µM [11] [%]	inhibition at 10 µM [15] [%]	also measured
COc1ccc2sc(C(=O)Nc3nnn[nH]3)c(OC(C)C)c2c1	14.5	97.3	94.7		IC50 [1]: 0.2 µM; IC50 [2]: 0.3 µM; IC50 [4]: 0.3 µM; inhibition [5]: < 20%; IC50 [6]: 4.5 µM; IC50 [7]: 1.1 µM; IC50 [9]: 14.5 µM; IC50 [10]: 5.5 µM; IC50 [12]: 2.3 µM
COc1cc2sc(C(=O)Nc3nn[nH]n3)c(OCc3ccccc3)c2cc1OC	40	90.7	90.3		IC50 [13]: 2.5 µM; IC50 [2]: < 0.74 µM; IC50 [14]: 1.3 µM
COc1ccc2c(c1)c(OC(C)C)c(C(=O)Nc1nn[nH]n1)n2-c1ccccc1	> 100	82	46		IC50 [13]: 11 µM; IC50 [2]: 12 µM; IC50 [14]: 12 µM
COc1ccc2sc(C(=O)Nc3nn[nH]n3)c(OCc3ccccc3)c2c1	23.4	84.5	80.8		
COc1cc2sc(C(=O)Nc3nn[nH]n3)c(OC(C)C)c2cc1OC	17.7	81.7	80		IC50 [13]: 4.5 µM; IC50 [2]: < 0.75 µM; IC50 [14]: 0.3 µM
COc1ccc2sc(C(=O)Nc3nn[nH]n3)c(OC(C)(C)C)c2c1	> 100	100	62		
COc1cc2sc(C(=O)Nc3nn[nH]n3)c(Oc3ccccc3)c2cc1OC	5.7	93.6	96		IC50 [13]: 4.9 µM; IC50 [2]: < 0.75 µM; IC50 [14]: 9.7 µM
COc1ccc2ccc(C(=O)Nc3nn[nH]n3)c(OC(C)C)c2c1	> 100	90.5	51		
COc1ccc2sc(C(=O)Nc3nn[nH]n3)c(Oc3ccccc3)c2c1	10.1	91.3	96.3		IC50 [13]: 3.5 µM; IC50 [2]: 4.9 µM; IC50 [14]: 1.1 µM
CC(C)Oc1c(C(=O)Nc2nn[nH]n2)sc2ccc(O)cc12	47.8	86		< 25	
CC(C)Oc1c(C(=O)Nc2nn[nH]n2)sc2ccc(Oc3ccccc3)cc12	> 100	55		< 25	
COc1ccc2oc(C(=O)Nc3nn[nH]n3)c(OC(C)C)c2c1	> 100	43.3		< 25	
CC(C)Oc1c(C(=O)Nc2nn[nH]n2)sc2ccccc12	> 100	65.8	27.5		
CCCc1c2oc(C(=O)O)cc(=O)c2cc2c(=O)cc(C(=O)O)n(CC)c12 [NEDOCROMIL]				< 25	inhibition at 33 µM [16]: < 25%
COc1ccc2c(OC(C)C)c(C(=O)Nc3nn[nH]n3)sc2c1Cl	> 100			< 25	inhibition at 33 µM [16]: < 25%
COc1ccc2c(OC(C)C)c(C(=O)Nc3nn[nH]n3)oc2c1	42.5	99.5	77		
COc1cccc2c(OC(C)C)c(C(=O)Nc3nn[nH]n3)sc12	> 100	< 25		< 25	
COc1ccc2c(OC(C)C)c(C(=O)Nc3nn[nH]n3)sc2c1	37	88.6	92		IC50 [13]: 0.9 µM; IC50 [2]: 0.3 µM; IC50 [14]: 0.4 µM
COc1ccc2c(OC(C)C)c(C(=O)Nc3nn[nH]n3)ccc2c1		72.7	31.3		
CC(C)Oc1c(C(=O)Nc2nn[nH]n2)sc2ccc(OCc3ccccc3)cc12	> 100	41.6		< 25	
CC(C)Oc1c(C(=O)Nc2nn[nH]n2)sc2ccc(Cl)cc12	> 100	92	73		
COc1ccc2sc(C(=O)Nc3nn[nH]n3)c(OC)c2c1	> 100	97.3	59.8		
Cc1ccc2sc(C(=O)Nc3nn[nH]n3)c(OC(C)C)c2c1				< 25	inhibition at 100 µM [17]: < 5%; inhibition at 33 µM [16]: < 25%
CCOc1c(C(=O)Nc2nn[nH]n2)sc2ccc(OC)cc12	> 100	98	92.5		
CC(C)Oc1c(C(=O)Nc2nn[nH]n2)sc2ccc([N+](=O)[O-])cc12		53		< 25	inhibition at 100 µM [17]: < 5%
